Results reported in ChEMBL document CHEMBL1123304 (J Med Chem, 1986).

Experiments:
[1] = species on record: Mus musculus; test: Amphetamine induced motility in mice; format: functional
[2] = species on record: Mus musculus; test: Inhibitory activity against reserpine hypothermia in mice.; format: functional
Method in brief: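 Mice (male CFLP, 18–22 g, 10/group) given reserpine 1 mg/kg ip 3 h before testing. Rectal temperature read with a thermistor probe. Compounds given sc 15 or 30 min before testing. Minimum effective dose.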

[3] = species on record: Felis catus; test: Compound was tested for potentiating the dopamine-induced hypotension in cats.; format: functional
[4] = tested on: Mus musculus; test: Inhibitory activity against tetrabenazine catalepsy in mice (sc); format: functional
[5] = tested on: Mus musculus; test: Dose influencing (+/-) the spontaneous motility in mice, administered intraperitoneally (ip); format: functional
Method in brief: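 CFLP male mice, 10/group. Spontaneous motility recorded in a circuit-closing apparatus, no amphetamine. Compounds given 15 or 30 min before testing. Vehicle controls. Minimum dose raising (+) or lowering (−) motility, ip.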

[6] = tested on: Mus musculus; test: Inhibition of tetrabenazine ptosis in mice (sc).; format: functional
[7] = Lethal effect was determined in mice; format: ADME, organism-based; conditions: mouse, in vivo
Method in brief: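 Male CFLP (Swiss) mice, 18–22 g, dosed sc. Vehicle was physiological saline, with Tween-80 added for some compounds in this determination; controls received the solvent. LD50 in mg/kg determined.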

[8] = target: Sodium-dependent dopamine transporter (Rattus norvegicus) (UniProt P23977); test: Inhibitory activity against inducing stereotypy in rats; format: functional
Method in brief: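 Male CFY (Sprague-Dawley) rats. Animals showing stereotypy were placed in an activity meter. Doses giving 5 times control motility were determined. Minimum effective dose, sc.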

[9] = species on record: Mus musculus; test: Compound was evaluated for the inhibitory activity against Tetrabenazine ptosis in mice; format: functional
Method in brief: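 CFLP male mice, 18–22 g, 10/group. Tetrabenazine 35 mg/kg ip at −20 min. Ptosis rated by an observer blind to treatment. Compounds given sc 15 or 30 min beforehand. Controls received the vehicle. ED50 with range.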

[10] = target: Sodium-dependent dopamine transporter (Mus musculus) (UniProt Q61327); test: Compound was evaluated for the inhibitory activity against Haloperidol catalepsy in mice; format: functional
Method in brief: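 Male CFLP (Swiss) mice, 18–22 g, 10/group. Haloperidol 5 mg/kg ip, 60 min. Catalepsy tested on a vertical grid. Compounds given sc 15 or 30 min before testing, in saline or the listed vehicles. Controls received the vehicle. ED50 with range.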

[11] = species on record: Mus musculus; test: Compound was evaluated for the inhibitory activity against tetrabenazine catalepsy in mice; format: functional
Method in brief: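 Male CFLP (Swiss) mice, 18–22 g, 10/group. Tetrabenazine 25 mg/kg ip, 30 min before testing. Catalepsy scored on a vertical grid. Compounds given sc 15 or 30 min before testing. Controls received the vehicle. ED50 with range.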

[12] = species on record: Felis catus; test: Compound was tested for potentiating the dopamine-induced hypotension in cats; format: functional
[13] = tested on: Mus musculus; test: Compound was evaluated for the dose influencing (+/-) the amphetamine induced motility in mice, administered intraperitoneally (ip); format: functional

Sodium-dependent dopamine transporter (Rattus norvegicus), sequence (P23977 whole entry): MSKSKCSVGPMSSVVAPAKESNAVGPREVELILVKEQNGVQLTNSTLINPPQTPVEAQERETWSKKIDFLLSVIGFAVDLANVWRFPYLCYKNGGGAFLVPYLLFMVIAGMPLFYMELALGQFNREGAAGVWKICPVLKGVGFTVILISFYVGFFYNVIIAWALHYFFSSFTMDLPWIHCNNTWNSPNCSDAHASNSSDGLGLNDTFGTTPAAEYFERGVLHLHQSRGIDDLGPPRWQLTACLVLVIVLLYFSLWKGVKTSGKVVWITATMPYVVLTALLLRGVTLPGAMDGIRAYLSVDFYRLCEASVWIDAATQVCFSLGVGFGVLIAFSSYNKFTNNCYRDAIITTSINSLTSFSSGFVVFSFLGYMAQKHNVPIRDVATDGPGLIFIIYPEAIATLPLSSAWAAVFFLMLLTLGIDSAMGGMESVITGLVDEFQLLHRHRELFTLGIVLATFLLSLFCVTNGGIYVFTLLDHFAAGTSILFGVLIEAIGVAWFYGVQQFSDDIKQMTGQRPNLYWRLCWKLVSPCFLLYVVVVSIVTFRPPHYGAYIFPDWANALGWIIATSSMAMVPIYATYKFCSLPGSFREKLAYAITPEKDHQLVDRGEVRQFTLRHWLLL
Sodium-dependent dopamine transporter (Mus musculus), sequence (Q61327 whole entry): as the sequence (P23977 whole entry) above, with S21P, A57V, A194S, H600R, L619V counted along it

| SMILES | EDmin [1] [mg/kg] | EDmin [2] [mg/kg] | EDmin [3] [mg/kg] | ED50 [4] [mg/kg] | EDmin [5] [mg/kg] | ED50 [6] [mg/kg] | LD50 [7] [mg/kg] | EDmin [8] [mg/kg] | ED50 [9] [mg/kg] | ED50 [10] [mg/kg] | ED50 [11] [mg/kg] | EDmin [12] [mg/kg] | EDmin [13] [mg/kg] |
| --- | --- | --- | --- | --- | --- | --- | --- | --- | --- | --- | --- | --- | --- |
| CC(C)c1ccc(C2CN(C)Cc3c(N)cccc32)cc1 (stereo unspecified) | 80 | 50 | 2 | > 80 | 80 | 68 | 1100 | – | – | – | – | – | – |
| CN1Cc2c(N)cccc2C(c2ccc(F)cc2)C1 (stereo unspecified) | 10 | 2 | 0.2 | ~3.6 | 5 | 0.25 | 222 | – | – | – | – | – | – |
| CCNCC(=O)Nc1cccc2c1CN(C)CC2c1ccccc1 (stereo unspecified) | >30 | 60 | 2 | 47 | >60 | – | 320 | 52.4 | – | – | – | – | – |
| CCCCNCC(=O)Nc1cccc2c1CN(C)CC2c1ccccc1 (stereo unspecified) | >30 | >40 | 2 | 32 | 15 | – | 240 | 32.8 | – | – | – | – | – |
| CC(C)NCC(=O)Nc1cccc2c1CN(C)CC2c1ccccc1 (stereo unspecified) | >30 | 20 | 1 | 14 | 30 | – | 300 | > 52.4 | – | – | – | – | – |
| CCCNC(=O)Nc1cccc2c1CN(C)CC2c1ccccc1 (stereo unspecified) | 80 | >60 | 10 | > 80 | >80 | > 80 | 455 | > 83 | – | – | – | – | – |
| CCNCC(=O)Nc1cccc2c1CN(C)CC2c1ccc(C)cc1 (stereo unspecified) | >10 | 20 | 1.5 | ~45 | 10 | 5.6 | 320 | > 83 | – | – | – | – | – |
| CCCCNC(=O)Nc1cccc2c1CN(C)CC2c1ccc(C)cc1 (stereo unspecified) | 20 | 20 | >5 | 40 | 20 | ~15 | > 1200 | 83 | – | – | – | – | – |
| CCCCNC(=O)Nc1cccc2c1CN(C)CC2c1ccccc1 (stereo unspecified) | 80 | >40 | 2 | ~40 | 80 | 23 | 430 | > 83 | – | – | – | – | – |
| CCCCOC(=O)Nc1cccc2c1CN(C)CC2c1ccccc1 (stereo unspecified) | >5 | 20 | 2 | 4 | 5 | 2.6 | 180 | 20.5 | – | – | – | – | – |
| CN1Cc2c(NC(=O)CN3CCCCC3)cccc2C(c2ccccc2)C1 (stereo unspecified) | >60 | 20 | 3.5 | ~65 | >100 | – | 520 | > 83 | – | – | – | – | – |
| CCOC(=O)Nc1cccc2c1CN(C)CC2c1ccc(F)cc1 (stereo unspecified) | 5 | 10 | 2 | 3.5 | 20 | 3.3 | 255 | 8 | – | – | – | – | – |
| CCCCNCC(=O)Nc1cccc2c1CN(C)CC2c1ccc(C)cc1 (stereo unspecified) | >10 | 10 | 1 | 34 | 5 | ~2.5 | 320 | 52.4 | – | – | – | – | – |
| CC(C)NCCC(=O)Nc1cccc2c1CN(C)CC2c1ccccc1 (stereo unspecified) | 160 | 200 | 2 | 150 | 160 | ~125 | 900 | > 83 | – | – | – | – | – |
| CCOC(=O)Nc1cccc2c1CN(C)CC2c1ccccc1 (stereo unspecified) | 4 | 2 | – | 3.2 | >8 | ~4 | 71 | > 12.8 | – | – | – | – | – |
| CCCCNC(=O)Nc1cccc2c1CN(C)CC2c1ccc(Cl)cc1 (stereo unspecified) | >30 | >100 | 3 | 44 | 15 | 15 | > 1000 | 134 | – | – | – | – | – |

| SMILES | EDmin [1] [mg/kg] | EDmin [2] [mg/kg] | EDmin [3] [mg/kg] | ED50 [4] [mg/kg] | EDmin [5] [mg/kg] | ED50 [6] [mg/kg] | LD50 [7] [mg/kg] | EDmin [8] [mg/kg] | ED50 [9] [mg/kg] | ED50 [10] [mg/kg] | ED50 [11] [mg/kg] | EDmin [12] [mg/kg] | EDmin [13] [mg/kg] |
| --- | --- | --- | --- | --- | --- | --- | --- | --- | --- | --- | --- | --- | --- |
| CN1Cc2c(NC(=O)CCCl)cccc2C(c2ccccc2)C1 (stereo unspecified) | >15 | >30 | 1 | – | >30 | – | 89 | 20.5 | 8.8 | 19 | > 30 | – | – |
| CN1Cc2c(N)cccc2C(c2ccccc2)C1 (stereo unspecified) [NOMIFENSINE] | >5 | – | – | – | 10 | – | 336 | – | – | – | – | 0.5 | – |
| CCNCCC(=O)Nc1cccc2c1CN(C)CC2c1ccccc1 (stereo unspecified) | >160 | 200 | 4 | > 200 | 160 | > 160 | 720 | 134 | – | – | – | – | – |
| CN1Cc2c(NC(=O)OCc3ccccc3)cccc2C(c2ccccc2)C1 (stereo unspecified) | 100 | 20 | >5 | ~15 | 100 | 16 | > 1000 | 12 | – | – | – | – | – |
| CCNCC(=O)Nc1cccc2c1CN(C)CC2c1ccc(Cl)cc1 (stereo unspecified) | >20 | 5 | 0.5 | 24 | 20 | 6.4 | 325 | 32.8 | – | – | – | – | – |
| CN1Cc2c(N)cccc2C(c2ccc(Cl)cc2)C1 (stereo unspecified) | 5 | 2 | – | 1.6 | 10 | 1.1 | 240 | – | – | – | – | – | – |
| CN1Cc2c(NC(=O)OCCCl)cccc2C(c2ccccc2)C1 (stereo unspecified) | 5 | 20 | 2 | – | >20 | – | 160 | > 20.5 | 2.5 | 11 | 9 | – | – |
| CN1Cc2c(NC(=O)CCl)cccc2C(c2ccccc2)C1 (stereo unspecified) | 10 | >30 | 1 | – | 20 | – | 94 | 8 | 3 | 10 | 10 | – | – |
| CN1Cc2c(NC(=O)CN3CCOCC3)cccc2C(c2ccccc2)C1 (stereo unspecified) | 60 | 20 | 3 | 39 | 60 | – | 295 | 83 | – | – | – | – | – |
| Cc1ccc(C2CN(C)Cc3c(N)cccc32)cc1 (stereo unspecified) | – | 2 | 0.2 | 1.6 | 15 | ~1.2 | 800 | – | – | – | – | – | 10 |
| CN1Cc2c(NC(=O)CN3CCCC3)cccc2C(c2ccccc2)C1 (stereo unspecified) | >120 | 50 | 3 | 39 | 120 | ~25 | 380 | 52.4 | – | – | – | – | – |
| CCNC(=O)Nc1cccc2c1CN(C)CC2c1ccccc1 (stereo unspecified) | 40 | 40 | 6 | 80 | 80 | 54 | 290 | > 83 | – | – | – | – | – |
| CCCCNCC(=O)Nc1cccc2c1CN(C)CC2c1ccc(Cl)cc1 (stereo unspecified) | >20 | 5 | 0.5 | 13.5 | >20 | 3.9 | 320 | 32.8 | – | – | – | – | – |
| CCOC(=O)Nc1cccc2c1CN(C)CC2c1ccc(Cl)cc1 (stereo unspecified) | 20 | 10 | 0.5 | 4.8 | 3 | 0.6 | 830 | 5.2 | – | – | – | – | – |
| CCCCNCCC(=O)Nc1cccc2c1CN(C)CC2c1ccccc1 (stereo unspecified) | >80 | >40 | >5 | ~46 | >80 | 74 | 292 | > 83 | – | – | – | – | – |
